p97 inhibitor – blocks human p97 ATPase activity. P55072. recombinant p97 ATPase, Kinase-Glo ATP luminescence, 3 h. inhibition, % at 8 µM. hit rate 0.42% among 220,000. AID 1481; in the data active means inhibition above about 15%;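 further: 0% = DMSO vehicle and 100% = wells lacking enzyme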
Tb hexokinase – T. brucei hexokinase 1 inhibition; recombinant TbHK1, G6PDH-coupled NADH A340; inhibition, % at 10 µM; hit rate 0.11% among 220,000;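 active means inhibition of 50% or more in the single-dose primary screen; inactive means inhibition below 50%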
RanGTP-Impb inh – inhibitors of RanGTP-importin-beta interaction, primary screen, biochemical, FRET, CFP-Ran, YFP-importin-beta, homogeneous | cell-free CFP-Ran/YFP-importin-beta FRET ratio | inhibition, % (test concentration not listed) | hit rate 1.1% among 300,000 | AID 2216;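 active means more than half of the replicate wells show a fall in the fluorescence ratio signal beyond about 16%, limit read from the data, passing the limit was not always enough; inconclusive means exactly half of the replicate wells pass the set limit; inactive means fewer than half of replicates pass the limit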;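 further: 0% = DMSO wells and 100% = Ran loaded with GDP instead of GTP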
Runt-CBFb FRET – inhibitors of human RUNX1 Runt domain binding to CBFb; Q01196+Q13951; Cerulean-Runt/Venus-CBFb FRET ratio 530/480, 1 h; inhibition, % at 20 µM; hit rate 0.46% among 220,000; AID 1496;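 active means inhibition over about 50% at 20 µM in the single-dose screen, limit read from the data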;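 further: 0% = DMSO wells and 100% = excess unlabeled CBFb competitor control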
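Assay system: Cerulean-tagged RUNX1 Runt domain (FRET donor) fusion protein / Amount: 100 nM each of Venus-CBFb and Cerulean-Runt domain / Medium: Tris buffer pH 7.5 with salts and BSA / Also added: Venus-CBFb 100 nM / Schedule: 1 h complex formation plus 1 h compound treatment, room temperature / Signal: FRET fluorescence / Read-out: loss of energy transfer signal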
Runt-SMMHC FRET – Runt domain-CBFb-SMMHC interaction inhibition; AID 1434; inhibition, % at 20 µM; Cerulean-Runt/Venus-CBFb-SMMHC FRET ratio 530/480, 1 h; hit rate 0.74% among 220,000;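 active means mean inhibition across duplicate retests at 20 µM reaching about 50%, limit read from the data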;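 further: 0% = DMSO wells and 100% = wells with excess untagged CBFb-SMMHC; inhibitors lower the FRET ratio by blocking Runt binding to CBFb-SMMHC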
Hck Nef HTS – blocks Nef-activated human Hck kinase; P08631; Recombinant Hck-YEEI plus Nef, Z-Lyte FRET kinase assay; inhibition, % at 20 µM; hit rate 0.68% among 220,000; AID 463187;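 active means Hck-Nef kinase inhibition above about 50%, limit read from the data; inactive means inhibition below that limit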;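 further: 0% = DMSO with Hck plus Nef and 100% = Hck alone without Nef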
Target sequence (P08631 whole entry, looked up): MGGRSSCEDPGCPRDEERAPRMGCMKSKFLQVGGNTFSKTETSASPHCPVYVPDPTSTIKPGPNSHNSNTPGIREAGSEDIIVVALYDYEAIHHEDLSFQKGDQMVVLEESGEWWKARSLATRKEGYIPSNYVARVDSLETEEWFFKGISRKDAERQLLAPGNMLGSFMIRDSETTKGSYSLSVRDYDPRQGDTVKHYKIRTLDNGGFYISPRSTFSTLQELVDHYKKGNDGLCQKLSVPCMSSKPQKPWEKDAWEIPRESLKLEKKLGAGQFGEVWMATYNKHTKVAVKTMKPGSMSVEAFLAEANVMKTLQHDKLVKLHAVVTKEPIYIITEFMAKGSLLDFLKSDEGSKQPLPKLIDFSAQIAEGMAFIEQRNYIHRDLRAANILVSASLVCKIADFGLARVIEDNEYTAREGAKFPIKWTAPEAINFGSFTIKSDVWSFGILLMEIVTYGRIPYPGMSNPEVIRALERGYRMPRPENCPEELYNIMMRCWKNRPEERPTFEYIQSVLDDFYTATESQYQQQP
Active calls of the source: *; ? = inconclusive; · = no result shown; + = active, no number. An excerpt weighted towards active compounds, which were near 2.1% of everything screened.

SMILES	p97 inhibitor	Tb hexokinase	RanGTP-Impb inh	Runt-CBFb FRET	Runt-SMMHC FRET	Hck Nef HTS
N#Cc1sc2nc(-c3ccccc3)cc(-c3ccco3)c2c1N	12	-1	-65	20	-16	3
CN(CC(=O)N1CCc2ccccc2C1)c1ccccc1	·	·	0	·	·	·
O=C(c1cc(S(=O)(=O)N2CCOCC2)ccc1F)N(CCc1ccccc1)Cc1ccccc1	·	·	6	·	·	·
Cc1ccc(S(=O)(=O)NCc2ccccc2)s1	·	·	1	·	·	·
CCOC(=O)C(C)Sc1nc(-c2ccccc2)nc2ccccc12 (configuration not stated)	-1	-4	?	5	-5	21
Cc1cccn2c(=O)c3cc(S(=O)(=O)c4ccc(F)cc4)c(=N)n(Cc4ccco4)c3nc12	7	-10	84*	10	81*	18
COc1ccccc1N(C)S(=O)(=O)c1ccc(C(=O)OCC(=O)NCCC2=CCCCC2)cc1	-4	32	2	-4	-2	-4
COc1ccc(C(=O)Nc2nnc(CC(=O)N/N=C/c3ccc(O)cc3O)s2)cc1	·	·	108*	·	·	·
CC(C)CCOc1ccc(C2(C)NC(=O)NC2=O)cc1 (configuration not stated)	·	·	-3	·	·	·
CC(C)n1cc(/C=N/NC(=O)COc2cccc3cccnc23)c2ccccc21	4	-22	3	-5	-14	74*
Cc1ccccc1-n1c(=O)c(C#N)cc2c(=O)n3ccccc3nc21	1	-11	128*	19	59*	+
COc1ccc(NC(=S)N2CCN(C(=O)c3ccco3)CC2)cc1OC	·	·	3	·	·	·
Cc1c(Oc2ccc(C(F)(F)F)cc2[N+](=O)[O-])ccc2c3c(c(=O)oc12)CCC3	6	-9	2	19	44	6
O=c1oc2c(O)cccc2cc1-c1nc2ccccc2[nH]1	·	·	133*	·	·	·
CCOC(=O)C1(CCOc2ccccc2)CCN(Cc2cc(OC)c3c(c2)OCO3)CC1	1	1	1	-1	1	-1
Cc1oc2cc3oc(=O)c(CCC(=O)NC4CC4)c(C)c3cc2c1C	·	·	1	·	·	·
O=c1cc(N2CCc3ccccc3C2)[nH]c(=O)n1-c1ccccc1Cl	7	3	80*	16	27	1
CCN1CCN(c2nc3ccccc3nc2C(C#N)S(=O)(=O)c2ccc(C)cc2)CC1 (configuration not stated)	0	-18	82*	1	17	-1
COc1ccc(S(=O)(=O)N2CCC(C(=O)NCc3ccncc3)CC2)cc1C	·	·	2	·	·	·
CCCCN1C=C(C(=O)OC)C(c2ccccc2Cl)C(C(=O)OC)=C1	3	0	96*	30	92*	32
CN1CCc2c(sc3c2C(=O)NC(/C=C/c2ccco2)N3)C1 (configuration not stated)	1	-30	78*	·	·	4
O=C(/C=C/c1ccc2c(c1)OCO2)c1ccccn1	-3	-33	41*	34	-6	12
O=c1[nH]c2cc3c(cc2cc1CN(Cc1nnnn1CC1CCCO1)C1CCCCC1)OCO3 (configuration not stated)	1	-28	-103	18	57*	2
CCCc1cc(=O)oc2c(C)c(OC(C)C(=O)NCCN3CCOCC3)ccc12 (configuration not stated)	·	·	3	·	·	·
CCOc1cc(/C=N\Nc2ncc(F)c(N3CCOCC3)n2)ccc1Oc1nc(Cl)ncc1F	6	-46	0	-5	-7	20
CCn1c(=N)c(S(=O)(=O)c2ccccc2)cc2c(=O)n3ccccc3nc21	-2	-1	170*	21	90*	18
COc1ccc(-c2oc3cccnc3c2/C=C/c2ccc(OC)c(OC)c2)cc1	·	·	-3	·	·	·
Cc1cc(C)cc(NC(=O)CSc2nc(=O)n3cc(C)ccc3n2)c1	·	·	3	·	·	·
Cc1cc(/C=N/NC(=O)Cn2c3ccccc3c(=O)c3ccccc32)c(C)n1-c1ccccc1	6	-9	94*	·	24	35
CC1C(=O)C(C)C(c2cccc(Br)c2)NC1c1cccc(Br)c1 (configuration not stated)	·	·	1	·	·	·
